Reference: ChEMBL document CHEMBL1132378, “Allosteric modulation of the adenosine A(1) receptor. Synthesis and biological evaluation of novel 2-amino-3-benzoylthiophenes as allosteric enhancers of agonist binding” (J Med Chem, 1999)

What was measured:
[1] = target: T1, Adenosine receptor A1 (Rattus norvegicus) (UniProt P25099); assay: Enhancing activity at 10 uM PD 81,723 (100%) at Adenosine A1 receptor in rat brain cortex membranes; format: cell membranes
T1 sequence (whole entry): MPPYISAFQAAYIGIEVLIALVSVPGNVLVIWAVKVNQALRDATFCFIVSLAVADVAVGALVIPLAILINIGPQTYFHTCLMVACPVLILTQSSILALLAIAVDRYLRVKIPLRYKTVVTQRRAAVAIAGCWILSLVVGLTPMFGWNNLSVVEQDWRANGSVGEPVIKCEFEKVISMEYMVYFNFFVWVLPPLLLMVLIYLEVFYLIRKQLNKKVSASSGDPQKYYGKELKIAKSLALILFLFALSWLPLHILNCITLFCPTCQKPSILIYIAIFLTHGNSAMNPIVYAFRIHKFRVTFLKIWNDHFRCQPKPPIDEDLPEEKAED
Method in brief: (§1)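 Rat brain cortex membranes (ADA-treated, 2 U/mL at 37 °C) preincubated 2.5 h with 0.5 nM [3H]CCPA. Dissociation then started with 100 μM CPA, with or without 10 μM test compound. Bound [3H]CCPA measured after 1 h.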

[2] = target: T1, Adenosine receptor A1 (Rattus norvegicus); assay: Antagonistic activity expressed as percent displacement of 0.4 nM of [3H]DPCPX from adenosine A1 receptors in rat brain cortex membranes at 10 uM; format: functional, cell membranes; settings: Membrane
Method in brief: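 Rat brain cortex membranes (ADA-treated, 2 U/mL at 37 °C before storage; 30 μg/mL) incubated 1 h at 25 °C in 50 mM Tris/HCl pH 7.4 with 0.4 nM [3H]DPCPX and 10 μM compound. Nonspecific binding defined by 10 μM CPA. Result is percent displacement of radioligand; n = 3–5.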

Adenosine receptor A1 = target: T2, Adenosine receptor A1 (Rattus norvegicus, UniProt P25099); assay: Enhanced 0.5 nM [3H]CCPA dissociation from adenosine A1 receptor of rat brain cortex membranes compared to 100 uM CPA
T2 sequence (P25099 whole entry): T1 sequence (whole entry)
Method in brief: as §1, with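 “h. Percent decrease in dissociation scaled between control (0%) and 10 μM PD 81,723 as reference (100%); n = 3.” for “h.”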

Enhancement [1]	Antagonism [2]	EC50 (Adenosine receptor A1)	SMILES
33.9%	19.5%	–	Nc1sc2c(c1C(=O)c1ccc([N+](=O)[O-])cc1)CCCC2
69%	52.2%	–	Nc1sc2c(c1C(=O)c1ccccc1)CCN(Cc1ccc(Cl)cc1)C2
100%	39.5%	14.7 µM	Cc1sc(N)c(C(=O)c2cccc(C(F)(F)F)c2)c1C
8%	13.9%	–	Cc1sc(N)c(C(=O)c2ccccc2)c1C
137%	30.3%	34.9 µM	Cc1ccc(C(=O)c2c(N)sc3c2CCCC3)cc1
131%	56.7%	4.7 µM	Nc1sc2c(c1C(=O)c1ccc(C(F)(F)F)cc1)CCCC2
29.9%	22.3%	–	CCc1c(C)sc(N)c1C(=O)c1cccc(Cl)c1
122%	32.2%	6 µM	Nc1sc2c(c1C(=O)c1cccc(C(F)(F)F)c1)CCCC2
112%	5.4%	–	CCc1c(C)sc(N)c1C(=O)c1cccc(C(F)(F)F)c1
132%	60.9%	11.3 µM	Nc1sc2c(c1C(=O)c1ccc(Cl)cc1)CCN(Cc1ccccc1)C2
31.4%	12.6%	–	CCc1c(C)sc(N)c1C(=O)c1ccccc1
113%	65.8%	–	Nc1sc2c(c1C(=O)c1cccc(I)c1)CCCC2
80.3%	18.7%	–	Cc1sc(N)c(C(=O)c2cccc(Cl)c2)c1C
106%	80.1%	15.1 µM	Nc1sc2c(c1C(=O)c1ccccc1)CCN(Cc1cccc(Cl)c1)C2
93.5%	41%	–	Cc1sc(N)c(C(=O)c2ccc(Cl)cc2)c1C
151%	34.7%	6.2 µM	Nc1sc2c(c1C(=O)c1ccc(Cl)c(Cl)c1)CCCC2
123%	39.9%	6.8 µM	Nc1sc2c(c1C(=O)c1ccc(Cl)cc1)CCCC2 [T-62]
43.9%	28.9%	–	COC(=O)c1ccc(C(=O)c2c(N)sc3c2CCCC3)cc1
28.6%	–	–	Nc1sc2c(c1C(=O)c1ccc(C(=O)O)cc1)CCCC2
47.2%	34.7%	–	Nc1sc2c(c1C(=O)c1ccccc1)CCCC2
72.5%	35.1%	–	Nc1sc2c(c1C(=O)c1ccccc1Cl)CCCC2
174%	51%	9.2 µM	Nc1sc2c(c1C(=O)c1ccc(Cl)c(Cl)c1)CCN(Cc1ccccc1)C2
106%	45.7%	32 µM	Nc1sc2c(c1C(=O)c1ccc(Cl)cc1)CCN(Cc1ccc(Cl)c(Cl)c1)C2
155%	64.4%	4.5 µM	Nc1sc2c(c1C(=O)c1ccc(I)cc1)CCCC2
52.8%	67.1%	–	Nc1sc2c(c1C(=O)c1ccccc1)CCN(Cc1ccccc1)C2
57%	4%	–	Nc1sc2c(c1C(=O)c1ccccc1)CCN(Cc1ccc(Cl)c(Cl)c1)C2
97.2%	19.8%	–	CCc1c(C)sc(N)c1C(=O)c1ccc(Cl)cc1
13.8%	71.8%	–	Nc1sc2c(c1C(=O)c1ccccc1)CCN(C(=O)c1ccccc1)C2
128%	41.6%	16.4 µM	Nc1sc2c(c1C(=O)c1ccc(Br)cc1)CCCC2
92.7%	50.6%	10.5 µM	Nc1sc2c(c1C(=O)c1cccc(Cl)c1)CCCC2
